Read-outs that look alike come from different tables or passages of the source.
Tests used:
[1] = tested on: hormone receptor-positive breast cancer; conditions: cited from earlier work
[2] = Pharmacokinetics, plasma LC-MS/MS, non-compartmental analysis; format: in vivo, human; conditions: AUC0–24 on Days 1 and 18/21 of Cycle 1, 600 mg/day dose
Method in brief: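 Oral daily dosing at 50–1,200 mg/day. On Cycle 1 Days 1 and 18/21, blood was drawn pre-dose and at 0.5, 1, 2, 4, 6, 8 and 24 h, with further trough days. Parent drug and a metabolite in plasma were measured by validated LC-MS/MS (LLOQ 1.0 ng/mL). Non-compartmental analysis was used. Dose proportionality was fitted as ln(Cmax or AUC0–24) = α + β ln(dose). T1/2,acc came from the accumulation ratio; steady state was judged from troughs.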

metabolite exposure relative to parent drug [2]	SMILES	median progression-free survival ([1]; in combination with fulvestrant)	median progression-free survival ([1]; in combination with letrozole)
–	CC(=O)c1c(C)c2cnc(Nc3ccc(N4CCNCC4)cn3)nc2n(C2CCCC2)c1=O [palbociclib]	improved median progression-free survival	improved median progression-free survival
approximately 10%	CNC(=O)c1cc2cnc(Nc3ccc(N4CCNCC4)cn3)nc2n1C1CCCC1 [LEQ803]	–	–

— PMC5621377 (Clinical cancer research : an official journal of the …, 2016)
